Compound activity deposited in PubChem BioAssay by The Scripps Research Institute Molecular Screening Center.
Only some compounds are listed: those with a hit (about 3% of all), similar ones and a draw of the others.
S1P1 ag-PAM – S1P1 agonists and agonism potentiators, primary screen, cell-based, primary and confirmation screens, CRE-bla reporter; Sphingosine 1-phosphate receptor 1 (Homo sapiens), P21453; S1P1 CRE-bla cells, forskolin, beta-lactamase FRET, potentiator mode; S1P1 agonist co-added at EC20, 2 nM; 100% = saturating reference agonist, 0% = basal; activation, % at 9.5 µM; 56,000 tested, 0.57% active; AID 449, 2006;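 active = activation above a cutoff set at the mean activation of all tested compounds plus 3 SD, cut at about 54% in these data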;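 note: forskolin at 4 µM as EC80 and the EC20 agonist is SEW2871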
5-HT1A blocker – human 5-HT1a receptor antagonists, primary screen, cell-based, CHO, Ga15 NFAT-bla reporter; CHO 5-HT1a Ga15 NFAT-bla reporter, antagonist mode; inhibition, % at 10 µM; 62,000 tested, 0.68% active; AID 612, 2007;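 active = inhibition above the mean of all tested compounds plus 3 SD, cut at about 43% in these data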;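 note: receptor stimulated by 5-CT agonist at 100 nM near EC80; beta-lactamase reporter measured by ratiometric fluorescence of a cleavable substrate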
Target sequence (P08908 whole entry, looked up): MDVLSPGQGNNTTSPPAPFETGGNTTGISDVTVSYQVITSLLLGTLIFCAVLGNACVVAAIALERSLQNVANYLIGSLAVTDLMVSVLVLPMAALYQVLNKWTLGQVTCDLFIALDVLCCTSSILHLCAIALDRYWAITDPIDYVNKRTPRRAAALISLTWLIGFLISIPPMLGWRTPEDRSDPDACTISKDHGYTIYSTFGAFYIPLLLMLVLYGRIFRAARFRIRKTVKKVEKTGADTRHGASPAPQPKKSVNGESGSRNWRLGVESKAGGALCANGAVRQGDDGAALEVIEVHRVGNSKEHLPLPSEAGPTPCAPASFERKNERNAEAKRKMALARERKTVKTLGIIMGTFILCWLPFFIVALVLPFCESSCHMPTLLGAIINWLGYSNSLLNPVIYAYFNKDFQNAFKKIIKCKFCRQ
S1P3 ag – human S1P3 receptor agonists, primary screen, cell-based, primary and confirmation, NFAT-BLA reporter. activation, % at 4.5 µM. 60,000 tested, 0.1% active. S1P3 NFAT-BLA reporter cells, agonism, FRET ratio; relative to 1 µM S1P, basal subtracted;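 active = activation above the screen-wide mean plus 3 SD, cut at about 4.5% in these data, passing the limit was not always enough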
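Material: Human S1P3 NFAT-BLA reporter CHO cells | Incubation: Overnight plating, 4 h compound 37 °C, 2 h substrate RT | Signal: FRET β-lactamase substrate fluorescence, excitation 405 nm, 460/535 nm emission ratio, background-subtracted | Compound: 4.5 µM final, single dose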
5HT1E ag – 5-HT1E receptor agonists, primary screen, cell-based, HTS | 5-hydroxytryptamine receptor 1E (Homo sapiens), P28566 | CHO 5-HT1E Ga15 NFAT-bla reporter, FRET; 0% DMSO wells, 100% control agonist wells | activation, % at 6 µM | 65,000 tested, 0.69% active | AID 574, 2007;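 active = activation above a set limit, the screen-wide mean activation plus 3 SD, cut at about 8.5% in these data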
5HT1E antag – 5-HT1E receptor antagonists, primary screen, cell-based, HTS; 5-hydroxytryptamine receptor 1E (Homo sapiens), P28566; CHO 5-HT1E Ga15 NFAT-bla reporter, FRET, antagonist; inhibition, % at 6 µM; 65,000 tested, 0.99% active; AID 571, 2007;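 active = inhibition above a set limit, the mean inhibition across every tested compound plus 3 SD, cut at about 29% in these data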;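 note: signal is the 460 over 535 nm emission ratio of beta-lactamase substrate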
HTR1A agonist – human 5-HT1a receptor agonists, primary screen, cell-based, CHO, Ga15 NFAT-bla reporter. 5-hydroxytryptamine receptor 1A (Homo sapiens), P08908. CHO 5-HT1a Ga15 NFAT-bla reporter, FRET ratio; 0% basal, 100% maximal reference agonist. activation, % at 10 µM. 65,000 tested, 0.56% active;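 active = activation above the screen-wide mean activation plus 3 SD, cut at about 19% in these data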
Numbers stand for hits; n = inactive; x = not tested or not shown.

SMILES	S1P1 ag-PAM	5-HT1A blocker	S1P3 ag	5HT1E ag	5HT1E antag	HTR1A agonist
COc1ccc(OC)c(NC(=O)C2C3CCC(C3=C(C)C)C2C(=O)O)c1 (stereo not given)	n	n	n	n	n	n
COC(=O)c1ccsc1NC(=O)c1ccc2c(c1)OCCO2	n	n	n	n	n	n
CCOC(=O)C1CCCN(C(=O)c2cc3nc(-c4cccc(OC)c4)cc(C(F)(F)F)n3n2)C1 (stereo not given)	x	n	n	n	35	n
Cc1cc2oc3c(c(=O)c2cc1C)C(c1cccc(Br)c1)N(Cc1ccco1)C3=O (stereo not given)	n	n	n	n	n	n
CCOC(=O)c1ccc(CNC(=O)c2cc3cccc(OC)c3oc2=O)o1	n	n	n	n	n	n
Cc1ccc(-c2nnc3n2N=C(c2ccccc2Br)CS3)cc1	n	n	n	n	32	n
CCCc1nnc(SCc2ccc(OC)cc2)n1N	n	n	n	n	n	n
COCCCn1c(=N)c(C(=O)NCC2CCCO2)cc2c(=O)n3cccc(C)c3nc21 (stereo not given)	n	n	n	n	n	n
Cc1ccc(CNC(=O)c2cc3c(=O)n4cccc(C)c4nc3n(CC3CCCO3)c2=N)cc1 (stereo not given)	n	n	n	n	n	n
O=C(CC1Oc2ccccc2NC1=O)NCc1ccccc1 (stereo not given)	n	n	n	n	n	n
O=C(CSc1n[nH]c(-c2ccc(S(=O)(=O)N3CCCCC3)cc2)n1)Nc1nccs1	n	n	n	n	n	n
COc1ccccc1N1CCN(Cc2cc(Br)c(O)c3ncccc23)CC1	n	65	n	14	38	n
Cc1cccc(-n2nc3c(c2NC(=O)c2ccc(Br)o2)CSC3)c1	x	n	x	n	n	n
Oc1c(CN2CCN(c3ccccn3)CC2)cc(Cl)c2cccnc12	n	54	n	n	54	n
O=C1C2C3C=CC(CO)(O3)C2C(=O)N1c1ccccc1-c1ccccc1 (stereo not given)	154	104	n	n	103	n
COc1ccc(-c2ccc(SCC(=O)N3CCOCC3)nn2)cc1OC	n	n	n	n	n	n
CCC1CCCCN1C(=O)CSc1nnc(-c2ccco2)o1 (stereo not given)	n	n	n	n	n	n
COc1ccc2nc3sc(C(=O)N4CCN(C)CC4)cc3cc2c1	n	n	n	25	n	n
CC1(C)CC(=O)C2=C(C1)Nc1ccccc1NC2c1nc2ccccc2[nH]1 (stereo not given)	n	n	n	n	34.0	n
CC1Cc2ccccc2N1C(=O)c1cc2c(=O)n3ccccc3nc2n1C (stereo not given)	n	n	n	n	39	n
COc1ccccc1C(=O)NCCCN1CCCC1=O	n	n	n	n	n	n
COc1ccc(/C=N\n2nnc3ccccc32)cc1	n	n	n	n	n	n
Cc1ccc(NC2=NC(c3ccco3)n3c(nc(C)cc3=O)N2)c(C)c1 (stereo not given)	n	n	n	n	n	n
Cc1nn(-c2ccccc2)c2sc(C(=O)C(C#N)c3ccccn3)cc12 (stereo not given)	n	n	n	n	n	n
CCOC(=O)c1nnn(-c2nonc2N)c1CSc1ccc(C)cc1	n	n	n	n	n	n
SMILES	S1P1 ag-PAM	5-HT1A blocker	S1P3 ag	5HT1E ag	5HT1E antag	HTR1A agonist
COc1ccc(-c2csc(N(CC3CCCO3)C(=O)c3cccs3)n2)cc1 (stereo not given)	n	n	n	n	n	n
COc1ccc2c(C=Nc3c(C)n(C)n(-c4ccccc4)c3=O)c(O)n(Cc3ccco3)c(=O)c2c1	n	n	n	n	n	n
COc1ccccc1-c1nc(-c2ccncc2)no1	n	n	n	n	n	n
O=C(CSc1ncc(-c2ccc(F)cc2)[nH]1)N1CCCCC1	n	n	n	n	n	n
COc1ccc(-n2nnnc2SCC(=O)Nc2cccc(C)n2)cc1OC	n	n	n	n	n	n
CCOC(=O)N1CCN(c2nnnn2-c2ccccc2)CC1	x	n	n	n	n	n
CCn1c(=O)cc(C(=O)OC)sc1=Nc1ccc(F)c(F)c1	n	n	n	n	38	n
OCCCc1nc2n(n1)C(c1ccccc1Cl)C=C(c1cccs1)N2 (stereo not given)	n	44	n	n	50	n
CCOC(=O)C(O)(NC(=O)c1cccnc1)C(F)(F)F (stereo not given)	n	n	n	10	n	n
COc1ccc2ncn(-c3ccccc3)c2c1	68	n	n	n	n	n
Cn1c(=O)c2c(nc(SC3C(=O)CC(C)(C)CC3=O)n2C)n(C)c1=O	n	n	n	n	n	n
Cc1cccc2cc(CN(Cc3nnnn3C3CCCC3)C3CCCCC3)c(=O)[nH]c12	n	n	n	n	33	n
O=c1[nH]nc(Sc2ncnc3sccc23)n1CCc1ccccc1	n	n	n	n	n	22
COc1ccc(OC)c(C(O)c2coc3ccc(O)c(CN4CCOCC4)c23)c1 (stereo not given)	n	x	n	n	n	n
CCC(C)(C)NC(=O)C(OC(=O)c1ccco1)c1ccccc1OC (stereo not given)	n	n	n	n	n	n
CCOc1ccc(C2=Nn3c(nnc3-c3cccnc3)SC2)cc1	n	x	n	n	n	n
CCNC(=O)C1CC(=O)N(CC)C(=Nc2cc(Cl)c(O)c(Cl)c2)S1 (stereo not given)	n	n	n	n	n	n
O=C(Nc1nnc(C2CC2)o1)c1ccc(S(=O)(=O)N2CCCc3ccccc32)cc1	n	n	n	n	n	n
CCC(O)CNc1nc(-n2nc(C)cc2C)nc2sc3c(c12)CCCC3 (stereo not given)	n	n	n	n	n	n
Cc1nc(NCCNC(=O)c2ccco2)c2c(C)c(C)sc2n1	n	n	n	n	32	n
Cc1cc(NC(=O)C2CC2)ncc1NC(=O)C12CC3CC(CC(C3)C1)C2	x	n	x	n	n	n
COc1cc2c(cc1OC)-c1cc(N3CCCc4ccccc43)nc(=O)n1CC2	n	n	n	n	64	n
C=CCNC(=O)C1CCCN(S(C)(=O)=O)C1 (stereo not given)	n	n	n	14	n	n
COc1ccc(OC)c(-c2csc(N(Cc3ccco3)C(=O)c3cccs3)n2)c1	n	43	n	n	n	n
